RGS4 act = potentiators or activators of RGS4. HEK293 M3R/inducible RGS4, carbachol calcium flux Fluo4; stronger effect = lower value. B-score at 10 µM. actives 0.92% (n = 310,000). AID 463111;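 active = B-score of the integrated calcium signal more than 4 SD below the library mean, with starting fluorescence not abnormally high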;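 also: negative B-score means reduced calcium response which marks RGS4 activation or potentiation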
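System – HEK293 FlpIn-TREx cells, stable M3R, doxycycline-inducible RGS4 · Reagent – ECmax carbachol challenge · Times – compound preincubation 20 min at room temperature before agonist · Technique – Fluo4 fluorescence kinetic imaging of calcium · Measure – B score of integrated Fluo4 ratio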
MrgX1 PAM = human MrgX1 positive allosteric modulation, primary screen; B-score at 10 µM; actives 0.63% (n = 310,000); AID 588675; MrgX1-HEK293, Fluo-4 calcium flux, FDSS; stronger effect = higher value;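 active = plate-corrected calcium response at least 3 library SD above typical, normal starting fluorescence, not activating the receptor alone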;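 also: compound read alongside a low EC10 to EC30 dose of BAM8-22 agonist; peak minus trough fluorescence over baseline measured at the second addition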
Target sequence (Q96LB2 whole entry, looked up): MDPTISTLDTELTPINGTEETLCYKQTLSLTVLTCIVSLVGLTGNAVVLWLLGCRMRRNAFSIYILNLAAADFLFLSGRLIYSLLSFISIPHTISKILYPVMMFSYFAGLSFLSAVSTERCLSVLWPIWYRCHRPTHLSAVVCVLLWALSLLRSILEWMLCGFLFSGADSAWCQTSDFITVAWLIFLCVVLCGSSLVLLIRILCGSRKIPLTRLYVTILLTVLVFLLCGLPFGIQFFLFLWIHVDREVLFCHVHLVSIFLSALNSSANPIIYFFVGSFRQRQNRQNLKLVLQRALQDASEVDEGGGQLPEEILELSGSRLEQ
RGS4 block = human RGS4 inhibition | P49798 | HEK293 M3R/RGS4 inducible, Fluo-4 calcium flux; stronger effect = higher value; triggered by carbachol at its EC20 | B-score at 10 µM | actives 0.45% (n = 310,000) | AID 463165;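 active = B-score, a plate-corrected calcium signal, over three deviations above library mean, with baseline fluorescence within five deviations of library mean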;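 also: RGS4 expression induced by doxycycline in cells with stable M3 receptor; B-score is computed from the integrated fluorescence ratio over baseline after carbachol; higher B-score means a larger calcium signal and so more RGS4 inhibition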
MrgX1 antagonist = blocks BAM8-22 activation of human MrgX1 receptor | actives 1.3% (n = 310,000) | MRGX1-HEK293 calcium flux, Fluo-4, BAM8-22 antagonism; stronger effect = lower value | Q96LB2 | B-score at 10 µM;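 active = calcium-response B-score plate-corrected more than 3 library SD below zero, starting fluorescence within 5 deviations, no agonist response on first addition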;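 also: peak minus trough fluorescence over baseline after final BAM8-22 challenge near maximal dose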
MrgX1 agonist = agonists of human MrgX1 receptor. Q96LB2. MrgX1-HEK293 cells, Fluo-4 calcium fluorescence, agonist mode; stronger effect = higher value. B-score at 10 µM. actives 0.44% (n = 310,000);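 active = calcium response B-score plate-corrected fluorescence ratio at least 3 library SD, with starting fluorescence B-score inside 5 SD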
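System: HEK293 cells stably expressing human MrgX1 receptor; Dosing: test compound in the initial addition of three; Schedule: overnight plating, then 30 min 37 °C plus 30 min room-temperature dye loading; Detection: kinetic calcium dye fluorescence, Fluo-4 NW; Controls: per-plate positive and negative controls for Z′ factor.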
Of the large screens only hits and unclear results are named; the others gave an inactive call. An excerpt weighted towards active compounds, which were near 3.5% of everything screened.

CCOC(=O)c1ccc2c(c1)n(CC)c(/C=C/N(C)c1ccccc1)[n+]2CC	MrgX1 antagonist -5
COc1ccc(N2CC(O)(c3ccc(OC(F)F)cc3)[N+]3=C2CCCC3)cc1 (stereo not drawn)	RGS4 act -8.3
O=C(Nc1nc(-c2ccccc2)cs1)c1ccc(N2CCOCC2)c([N+](=O)[O-])c1	MrgX1 antagonist -7.4
O=C(N/N=C\c1cc([N+](=O)[O-])ccc1N1CCOCC1)c1ccccn1	MrgX1 antagonist -4.54
c1ccc(-c2cn3nc4c(nc3n2)CCCC4)cc1	RGS4 act -7
COc1ccc(/C=C2\SC(=S)NC2=O)cc1OS(=O)(=O)c1ccc(NC(C)=O)cc1	none (no result: MrgX1 PAM, MrgX1 antagonist, MrgX1 agonist)
COC1=CC(=Cc2c(N)n3nc(CC(=O)N4CCCCC4)sc3nc2=O)C=C(OC)C1=O	none
COc1ccc(CNC(=O)CN2C(=O)c3ccc([N+](=O)[O-])cc3C2=O)cc1	none
COC(=O)c1ccc(-c2sc3nc(N4CCOCC4)c4c(c3c2N)CCCC4)o1	RGS4 act -8.81, MrgX1 PAM 16.9
N=C1/C(=C/c2ccc(-c3cccc(C(=O)O)c3)o2)C(=O)N=C2SC=C(c3ccccc3)N12	RGS4 act -8.4, MrgX1 antagonist -7.6
COc1cc(/C=C2\C(=O)ON=C2c2ccccc2)cc(OC)c1OC	none
O=C(/C=C/Nc1ccc(F)c(F)c1)c1cccs1	none
Cc1cc(C)c(C#N)c(SCc2c(F)cccc2[N+](=O)[O-])n1	MrgX1 antagonist -5.7
COc1ccc(CCNC(=O)CCc2ccc(S(=O)(=O)NC(C)C)cc2)cc1	MrgX1 antagonist -5.7
CN(Cc1cccc(F)c1)C(=O)C(c1ccccc1)c1ccccc1	none
O=C(C1CC1)N1N=C(c2ccccc2)CC1(O)C(F)(F)F (stereo not drawn)	none
O=C(Nc1nnc(CSCc2ccc(Cl)cc2)s1)c1cccc([N+](=O)[O-])c1	MrgX1 antagonist -9.5
O=C(NC(=S)Nc1ccc(N2CCCCC2)cc1)c1cccs1	none
N#C/C(=C\c1ccccc1)C(=O)Nc1nncs1	MrgX1 PAM 8
Cc1ccc(-c2nn(-c3ccccc3)cc2C=C2C(=O)CC(C)(C)CC2=O)cc1	RGS4 block 11
O=C(O)/C=C/c1cn(-c2ccccc2)nc1-c1cccc([N+](=O)[O-])c1	none
CCN1CCN(S(=O)(=O)c2ccc(Cl)c(C(=O)NC(C)c3ccccc3Cl)c2)CC1 (stereo not drawn)	MrgX1 antagonist -5.4
COc1ccc(/C=C2\SC(=S)N(NS(=O)(=O)c3ccc(C)cc3)C2=O)c(OC)c1	RGS4 act -8.2
CCCCCCCCCCCCCCCC[N+](C)(C)CC	MrgX1 antagonist -5.3
O=[N+]([O-])c1ccc(CN2C=NS(=O)(=O)c3ccccc32)cc1	none
COC(=O)c1cccc(Nc2nc(-c3ccncc3)nc3ccccc23)c1	none
COc1ccc(C(=O)COC(=O)c2cc(S(=O)(=O)NCc3ccccc3)ccc2O)cc1	MrgX1 agonist 26
CC1CCCN(C(=O)Cc2cn(Cc3cccc(Cl)c3)c3ccccc23)C1 (stereo not drawn)	RGS4 act -7.4
COC(=O)C1(C(=O)OC)NOC2C(=O)N(c3ccccc3)C(=O)C21 (stereo not drawn)	MrgX1 antagonist -5.71
COc1cc(OC)cc(C(=O)NCC2CCCN(Cc3ccc(SC)cc3)C2)c1 (stereo not drawn)	none
Cc1oc(-c2ccccc2F)nc1CS(=O)(=O)CC(=O)NC1CCCC1	none
CC(/C=N/n1c(-c2ccncc2)n[nH]c1=S)=C\c1ccco1	none
NCCCC(=O)N1c2ccccc2Sc2ccccc21	RGS4 act -7.03
Cc1cccc(C(=O)NCC(=O)NCCCSc2ccccc2)c1	none
COc1ccc2ccccc2c1-c1sc(Nc2ccccc2)n[n+]1-c1ccc(F)cc1	MrgX1 antagonist -5.9
CC(CC(=O)Nc1ccc(S(=O)(=O)N2CCOCC2)cc1)c1ccccc1 (stereo not drawn)	none
COc1ccc(CCN2C(=O)c3[nH]nc(-c4ccccc4O)c3C2c2cccc(Cl)c2)cc1 (stereo not drawn)	none
O=[N+]([O-])c1ccc(-c2csc(N3CCCCCC3)n2)cc1	MrgX1 PAM 9.1
O=[N+]([O-])c1c(NCc2ccccc2)cc(N2CCc3ccccc3C2)c2nonc12	MrgX1 antagonist -6
ClCc1csc(-c2ccccc2Cl)n1	none
Cc1ccc(S(=O)(=O)c2cc3ccccc3oc2=O)cc1	none
C=C(C)C1CCC(C)=C1CC(C)(C)/C=N\n1cnnc1 (stereo not drawn)	none
CCOC(=O)c1c(C)n(-c2ccc(C)cc2)c2c(C(C(C)=O)C(=O)O)c(Br)c(O)c(O)c12 (stereo not drawn)	none
